Bioassay records from PubChem BioAssay.
The entries come from a sample that favours hits as a whole.
CHOP inh: inhibitors of CHOP promoter induction, primary screen, cell-based, unfolded protein response, luciferase reporter. CHO-K1 CHOP-promoter luciferase, tunicamycin-induced, 15-18 h. inhibition, % at 10 µM. actives 3.8% (n = 220,000). AID 2732, 2010;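 active = compounds that reduced the stress-induced luciferase reporter signal by more than about 70% of percent inhibition, limit read from the data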;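 note: 0% = tunicamycin plus vehicle and 100% = wells without tunicamycin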
UPR CHOP act: activators of apoptotic CHOP UPR arm, primary screen, cell-based, CHO-CHOP luciferase reporter, luminescence, uHTS. UPR activation; percent of tunicamycin response over DMSO baseline. activation, % at 10 µM. actives 0.34% (n = 330,000);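 active = at 10 µM dose, activation of 40% or more, normalized to positive control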;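 note: 100% = tunicamycin at 10 µg/mL and 0% = DMSO alone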
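measured by = luciferase luminescence | assay system = CHO-CHOP cells, stable luciferase reporter of PERK-eIF2a-CHOP signalling | amount = 500 reporter cells seeded per well | timing = 6 h compound exposure at 37 °C after overnight seeding | controls = positive tunicamycin 10 µg/mL, negative DMSO alone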
hiPSC survival: enhancers of single-cell hiPSC survival, primary screen, ATPlite luminescence | survival enhancement, % at 20 µM | 100% = ROCK inhibitor wells, 0% = DMSO | actives 0.044% (n = 360,000); in the data active = survival enhancement above about 18%;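 note: cells exposed to compounds for 16 hours before the ATP read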
Cardio protect: cardioprotection against H2O2-induced cell death, primary screen, uHTS, H9c2 cells, ATPLite luminescence. H9c2 cardiomyocytes, H2O2 injury protection, 2 h. protection from H2O2 cell death, % at 20 µM. actives 0.63% (n = 360,000);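 active = compounds giving at least 50% protection of heart cells from peroxide-induced death in the single-dose screen, raw or plate-pattern-corrected value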;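 note: 0% = DMSO wells with peroxide and 100% = DMSO wells without peroxide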
UPR XBP1 act: activators of adaptive XBP1 UPR arm, primary screen, cell-based, CHO-XBP1 luciferase reporter, luminescence, uHTS. IRE1-XBP1 UPR activation; percent of tunicamycin response, DMSO as zero. activation, % at 20 µM. actives 0.33% (n = 330,000). AID 463104, 2010;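 active = versus positive control, 20 µM dose yields 30% or more activation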;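 note: 100% = tunicamycin at 10 µg/mL and 0% = DMSO only wells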
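Material: CHO-XBP1 cells stably carrying IRE1-XBP1-driven luciferase reporter | Medium: F12 with 10% serum | Compound dosing: 20 µM single concentration, DMSO 1% | Incubation: Overnight seeding at 37 °C, 6 h compound treatment at 37 °C | Detection: Steady-Glo luminescence read | Read-out basis: % activation of reporter signal versus tunicamycin and DMSO controls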
Active calls of the source: *; x = not tested or not shown.

SMILES	CHOP inh	UPR CHOP act	hiPSC survival	Cardio protect	UPR XBP1 act
Cc1cccc(N2CCN(CC(=O)Nc3ccccc3[N+](=O)[O-])CC2)c1C	77*	2	1	1	0
Cc1ccccc1Cn1c(=N)n(CC(=O)c2ccc([N+](=O)[O-])cc2)c2ccccc21	84*	x	-1	-19	x
Cc1ccc(-c2nc3ccccc3o2)cc1NC(=O)c1ccc2c(c1)OCO2	87*	3	-1	-8	-1
Cc1cc2cc(C)c(NCCNC(=O)c3cccc(F)c3)nc2cc1C	0	-1	2	-1	1
CCCc1ccc(OCc2ccc(C(=O)OC)o2)c(OC)c1	78*	3	-2	-3	0
CC1(C)CC(NC(=O)C2CCC(=O)N(Cc3ccccc3F)C2)CC(C)(C)C1 (stereo not given)	x	6	0	-5	0
Cn1cc(/C=N/n2cnc3sc4c(c3c2=O)CCCC4)c2ccccc21	0	0	1	8	3
COc1ccc(C(=O)N2CCc3ccccc3C2)cc1S(=O)(=O)N1CCCC1	x	x	-2	-1	x
Cc1ccc(S(=O)(=O)Oc2ccc3c(c2)O/C(=C\c2cccnc2)C3=O)cc1	78*	0	0	-1	-2
C/C(=N\NC(=O)CCCNc1ccc(C)cc1)c1ccccn1	44	-3	-1	58*	-2
CCC(c1nnnn1CCc1ccccc1)N(Cc1ccco1)Cc1cc2cccc(C)c2[nH]c1=O (stereo not given)	36	-1	-3	1	-3
CNS(=O)(=O)c1cccc(C(=O)OCc2cc(Cl)cc3c2OCOC3)c1	75*	1	-1	0	0
CCC(C(=O)Nc1nnc(-c2ccco2)s1)c1ccccc1 (stereo not given)	75*	1	2	-14	2
O=C(Nc1cnccn1)Nc1ccc(Cl)cc1Cl	78*	2	0	-8	4
Cc1nn(C)cc1C(=O)Nc1cc(Oc2ccc(Cl)cc2)cc([N+](=O)[O-])c1	82*	-3	0	-13	0
CN(C)CCN1CCN(C2CN(Cc3ccccc3)S(=O)(=O)C2)CC1 (stereo not given)	x	x	-1	9	x
CN1C2CCC1CC(NC(=O)c1nn(C)c3ccccc13)C2 (stereo not given)	46	x	x	x	x
O=C(NCC1CCCO1)/C(=C\c1ccco1)NC(=O)c1ccc(Cl)cc1 (stereo not given)	25	0	-1	3	-1
O=C(Nc1ccc(N2CCCCC2)cc1)c1ccccn1	94*	-9	-5	-21	-10
COc1ccccc1C(=O)N(Cc1nc(-c2ccc(Cl)cc2)no1)C(C)C	75*	-2	-1	-18	-3
Cc1ccc(S(=O)(=O)N2[C@@H](c3ccc(Br)cc3)C(C(=O)O)=CC[C@H]2c2cccs2)cc1	x	0	3	2	-3
O=C1NC[C@@H](CCCCN2C[C@H](Cc3ccc(O)cc3)N(CCC3CCCCC3)C(=O)C2=O)N(CCC2CCCCC2)C1=O	x	x	0	x	x
Cc1nnc(NC(=O)c2nc(S(=O)(=O)Cc3ccccc3C)ncc2Cl)s1	x	26	0	-17	-8
CC(C)(C)OC(=O)C[C@H]1C/C=C\C[C@H](CC(=O)N(CCO)Cc2ccccc2)C(=O)N2CCC[C@H]2COC1=O	x	1	1	36	0
Cc1ccc(C)c2[nH]c(=O)c(CN(Cc3ccc4c(c3)OCO4)Cc3nnnn3Cc3ccco3)cc12	26	-1	-3	60*	-5
SMILES	CHOP inh	UPR CHOP act	hiPSC survival	Cardio protect	UPR XBP1 act
CC(C)C[C@H]1CNC(=O)C(=O)N1C[C@@H]1CCCN1C[C@H](CC(C)C)N1C[C@H](Cc2ccccc2)N(CCc2ccccc2)C(=O)C1=O	x	x	0	x	x
Cn1c(=O)c2c(SCc3cccnc3)nc(CC(C)(C)C)nc2n(C)c1=O	57	2	-2	1	8
CCNC(=O)C1(C)CCN(C(=O)c2ccccc2F)C1 (stereo not given)	x	x	1	-1	x
Nc1cc2c(cc1Br)-c1ccccc1C2=NO	x	x	4	-12	x
Cc1nnc(NC(=O)CSc2nc3c(c(=O)n2CCc2ccccc2)SC(C)C3)s1 (stereo not given)	93*	-1	0	-8	8
Cc1cc(Cl)ccc1OCCCC(=O)N/N=C/c1cccc([N+](=O)[O-])c1	88*	1	-1	-5	-2
CCOc1ccc(C(=O)COC(=O)Cn2[nH]c(=O)c3ccccc3c2=O)cc1	x	x	-1	78*	x
O=C(NC1CCCCCC1)c1cc2n(n1)C(C(F)(F)F)CC(c1ccco1)N2 (stereo not given)	74*	-3	1	5	-2
COc1cc(NC(=O)Nc2nnc([C@H]3C[C@H](O)[C@@H](CO)O3)s2)cc(OC)c1	x	x	0	2	x
CC(=O)N1c2ccc(S(=O)(=O)NCC3CCC(C(=O)NCc4ccccc4)CC3)cc2CC1C (stereo not given)	x	-1	0	-3	-5
O=S(=O)(c1ccc(Cl)s1)N1CCN(Cc2ccccc2)CC1	81*	-1	6	-15	-4
Cc1nc(Cc2nnc(SC(C)C(=O)Nc3ccccc3)o2)cs1 (stereo not given)	x	x	-1	2	x
CCCN1CCN(CC(=O)Nc2nnc(CC)s2)CC1	x	4	0	11	0
Oc1cccc(C=NCc2ccccc2)c1O	16	-1	-1	30	-3
Cc1ccc(SC(c2ccccc2)C(Cn2cncn2)C(=O)c2ccccc2)cc1 (stereo not given)	-11	0	4	-19	-4
CCOC(=O)c1c(C)[nH]c(C(=O)C(C)OC(=O)c2cccc(OCc3c(C)noc3C)c2)c1C (stereo not given)	80*	2	5	-33	-1
CC(=O)Oc1ccc(N2C(=O)C3C4C=CC(CO)(O4)C3C2=O)cc1 (stereo not given)	-24	-1	1	-24	-2
COc1ccc(OC)c(/C(O)=C/C(=O)C(=O)Nc2ccccc2OC)c1	75*	-1	-2	11	-1
CCNC(=O)COC(=O)C1C(C(=O)OCC)=C(C)NC(C)=C1C(=O)OCC	-2	1	-1	3	-3
COc1cccc(-c2c(-c3cc(OC)cc(OC)c3)n(C)c3ccc(-c4cnc(OC)nc4)cc23)c1	x	1	0	5	-1
Cn1c(=O)c2c(SCc3ccccn3)nc(C3CC3)nc2n(C)c1=O	30	-2	2	1	7
